From ChEMBL document CHEMBL1149628, “Synthesis of novel lactam derivatives and their evaluation as ligands for the dopamine receptors, leading to a D(4)-selective ligand” (Bioorg Med Chem, 2007) come the findings set out here.

Assay [1] addresses T1, D(2) dopamine receptor (Homo sapiens, UniProt P14416). The assay can be described thus: Antagonist activity at human Dopamine receptor D2 isoform long expressed in HEK293 cells assessed as change in quinpirole-induced intracellular calcium response at 10 uM. Format: functional, cell-based. Set-up: scale not given: the % may be the effect or the level left. The method in brief: (§1)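 HEK293 cells stably expressing hD2L or hD5 were loaded with Oregon Green 488 BAPTA-1/AM for 45 min at 37 °C and resuspended in Krebs-Hepes buffer at pH 7.4. Cells were preincubated with compound for 30 min at 37 °C, then given standard agonist at 1 µM final (quinpirole for D2, SKF 38393 for D5). Fluorescence (ex 485, em 520 nm) was read for 30 s; the value is % change of the agonist-induced signal.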
A general note: A change in cytosolic calcium serves as a functional read-out for many receptors and channels.

In assay [2] the target is T2, D(1B) dopamine receptor (Homo sapiens, UniProt P21918). In words: Antagonist activity at human Dopamine D5 receptor in HEK293 cells assessed as change in SKF 38393-induced intracellular calcium response at 10 uM. Format: functional, cell-based. More on the design: scale not given: the % may be the effect or the level left. The method in brief:
as §1

Assay [3] has as its target T2, D(1B) dopamine receptor. In words: Displacement of [3H]SCH 23390 from human Dopamine D5 receptor expressed in HEK293 cells at 10 uM. Format: cell-based. The method in brief: (§2)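 Whole HEK293 cells expressing hD5 or hD2L were suspended in 50 mM Tris-HCl, 5 mM MgCl2, pH 7.4, with [3H]SCH 23390 (D5) or [3H]spiperone (D2) and run in triplicate for 1.5 h at 27 °C. Samples were filtered on PEI-treated filtermats and counted by scintillation. Non-specific binding was set with fluphenazine 100 µM (D5) or haloperidol 10 µM (D2). The value is % change in bound radioactivity.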
(In general: In a radioligand displacement assay an active substance lowers the binding of a labelled ligand.)

The nature of assay [4]: Displacement of [3H]spiperone from human Dopamine D4.4 receptor expressed in CHO cells. Format: cell-based. The method in brief: (§3)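 [3H]Spiperone competition on whole-cell suspensions (D2L in HEK293, D4.4 in CHO) in Tris-HCl 50 mM/MgCl2 5 mM pH 7.4, 1.5 h at 27 °C. Non-specific binding defined with 10 µM haloperidol. Filtration over PEI-treated filtermat, scintillation counting. At least two independent triplicate experiments; nonlinear fit IC50 converted to Ki by Cheng-Prusoff.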

In assay [5] the target is T2, D(1B) dopamine receptor. The assay can be described thus: Antagonist activity at human Dopamine D5 receptor in HEK293 cells assessed as change in SKF 38393-induced intracellular calcium response. Format: functional, cell-based. A digest of the protocol:
(§4)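 Intact HEK293 cells stably expressing the receptor, loaded with Oregon Green 488 BAPTA-1/AM plus Pluronic F-127 for 45 min at 37 °C, then suspended in Krebs-Hepes buffer pH 7.4. Fluorescence ex 485/em 520 nm read over 30 s. IC50 by four-parameter fit; Ki via modified Cheng-Prusoff.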

For assay [6], the target named is T2, D(1B) dopamine receptor. In words: Displacement of [3H]SCH 23390 from human Dopamine D5 receptor expressed in HEK293. A digest of the protocol:
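Whole HEK293 cell suspension in 5 mM MgCl2/50 mM Tris-HCl pH 7.4, incubated with [3H]SCH 23390 for 1.5 h at 27 °C. Fluphenazine 100 µM defined non-specific binding. Separation by filtration over polyethyleneimine-treated filters, then scintillation counting. At least two independent experiments, each in triplicate; Ki from IC50 by Cheng-Prusoff.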

Assay [7] deals with T1, D(2) dopamine receptor. The assay can be described thus: Displacement of [3H]spiperone from human Dopamine receptor D2 isoform long expressed in HEK293 cells at 10 uM. Format: cell-based. The method in brief:
as §2

In assay [8] the target is D(3) dopamine receptor (Homo sapiens, UniProt P35462). In words: Displacement of [3H]spiperone from human Dopamine D3 receptor expressed in CHO cells. Format: cell-based.
Sequence of D(3) dopamine receptor (P35462 whole entry, canonical isoform): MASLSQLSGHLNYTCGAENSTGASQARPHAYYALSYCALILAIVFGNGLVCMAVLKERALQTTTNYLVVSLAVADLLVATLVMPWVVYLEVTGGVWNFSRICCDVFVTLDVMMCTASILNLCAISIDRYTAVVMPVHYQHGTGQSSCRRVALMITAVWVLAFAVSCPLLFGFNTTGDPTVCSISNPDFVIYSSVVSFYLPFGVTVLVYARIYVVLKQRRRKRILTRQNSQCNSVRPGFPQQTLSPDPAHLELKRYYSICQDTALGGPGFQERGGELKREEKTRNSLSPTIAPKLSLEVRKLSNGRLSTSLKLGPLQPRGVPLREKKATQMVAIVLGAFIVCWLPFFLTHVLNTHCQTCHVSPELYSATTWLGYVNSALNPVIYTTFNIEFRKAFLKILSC
The target of assay [9] is T1, D(2) dopamine receptor. In words: Displacement of [3H]Spiperone from human Dopamine receptor D2 isoform long expressed in HEK293 cells. Format: cell-based. The method in brief: as §3
Assay [10] can be described thus: Displacement of [3H]spiperone from human Dopamine D4.4 receptor expressed in CHO cells at 10 uM. Format: cell-based.
Assay [11] has as its target T1, D(2) dopamine receptor. The assay can be described thus: Antagonist activity at human Dopamine receptor D2 isoform long expressed in HEK293 cells assessed as change in quinpirole-induced intracellular calcium response. Format: functional, cell-based. The method in brief:
as §4

The species named for assay [12] is Homo sapiens. The assay can be described thus: Selectivity for human dopamine D4.4 receptor over human dopamine D5 receptor.
For assay [13], the species on record is Homo sapiens. In words: Selectivity for human dopamine D4.4 receptor over human dopamine receptor D2 isoform long.
The species entered for assay [14] is Homo sapiens. The assay can be described thus: Selectivity for human dopamine D4.4 receptor over human dopamine D3 receptor.

Structures are written as SMILES. Activity calls are given as the source filed them. No cut-off for these calls is given here. Some results are limits rather than exact numbers.

T1 sequence (P14416 whole entry, canonical isoform): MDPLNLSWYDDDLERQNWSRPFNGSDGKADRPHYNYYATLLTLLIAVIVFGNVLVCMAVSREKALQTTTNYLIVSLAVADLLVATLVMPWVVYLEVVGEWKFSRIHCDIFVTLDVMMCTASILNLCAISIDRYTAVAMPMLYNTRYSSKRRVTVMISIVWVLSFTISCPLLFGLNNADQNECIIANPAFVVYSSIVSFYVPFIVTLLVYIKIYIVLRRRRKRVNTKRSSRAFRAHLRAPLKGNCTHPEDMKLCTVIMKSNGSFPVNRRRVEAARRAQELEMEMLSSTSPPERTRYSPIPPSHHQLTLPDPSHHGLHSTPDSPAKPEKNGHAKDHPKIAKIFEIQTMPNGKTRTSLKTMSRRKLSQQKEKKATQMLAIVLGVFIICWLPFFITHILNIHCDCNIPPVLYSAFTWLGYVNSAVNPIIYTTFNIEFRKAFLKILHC
T2 sequence (P21918 whole entry): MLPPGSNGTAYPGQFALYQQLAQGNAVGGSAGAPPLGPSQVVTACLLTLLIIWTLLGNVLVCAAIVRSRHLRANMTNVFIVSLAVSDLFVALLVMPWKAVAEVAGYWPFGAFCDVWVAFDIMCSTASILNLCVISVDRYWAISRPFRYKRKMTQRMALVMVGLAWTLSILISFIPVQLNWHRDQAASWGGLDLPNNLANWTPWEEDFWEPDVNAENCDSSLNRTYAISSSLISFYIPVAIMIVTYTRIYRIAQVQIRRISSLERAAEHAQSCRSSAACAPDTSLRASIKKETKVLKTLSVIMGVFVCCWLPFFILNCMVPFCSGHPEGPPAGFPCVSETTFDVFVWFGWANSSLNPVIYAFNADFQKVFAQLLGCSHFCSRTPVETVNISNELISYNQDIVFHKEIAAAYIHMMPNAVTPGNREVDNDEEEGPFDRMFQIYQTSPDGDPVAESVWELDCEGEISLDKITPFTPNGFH

What is called Ki is a measure of affinity in units of concentration, obtained from inhibition or displacement. On to `O=C1c2ccccc2CN1CCCCN1CCN(c2cccc(C(F)(F)F)c2)CC1`, for which the Activity in assay [1] is -53%; in assay [2] it was 41%; in assay [3] it was 99%; in assay [7] it was 106%; in assay [10], 95%. The Ki in assay [4] came to 368 nM; in assay [6] it was 80.8 nM; in assay [8], 14 nM; in assay [9], 387 nM; in assay [11] it was 26 nM. Also, in assay [5], the outcome was inactive.
For the compound `O=c1c2ccccc2ncn1CCCCN1CCN(c2ccc(Cl)cc2)CC1`, the Activity is -44% in assay [1]; 5% in [2]; 76% in [3]; 100% in assay [7]; 102% in [10]. Also, the Ki in [4] was 158 nM; in assay [5], “Not Active”; in assay [6], 507 nM; in assay [8] it was 1780 nM; in [9], 140 nM; in [11], more than 10000 nM.
Regarding `O=C1c2ccccc2S(=O)(=O)N1CCCCN1CCN(c2cccc(C(F)(F)F)c2)CC1`, the Activity in [1] was -44%; in assay [2], 8%; in assay [3], 89%; in assay [7] it was 100%; in assay [10] it was 54%. In addition, the Ki is more than 10000 nM in assay [4]; 1760 nM in assay [6]; 107 nM in assay [8]; 113 nM in assay [9]; more than 10000 nM in assay [11]. In addition, the result in assay [5] was inactive.
For the compound `O=c1c2ccccc2ncn1CCCCN1CCN(c2cccc(C(F)(F)F)c2)CC1`, the Activity in assay [1] was -38%; in [2] it was 9%; in assay [3], 76%; in [7], 107%; in assay [10] it was 98%. The Ki in assay [4] was 185 nM; in [6], 1700 nM; in [8], 102 nM; in [9] it was 73 nM; in assay [11] it was more than 10000 nM. In addition, the result in assay [5] was inactive.
With `COc1ccccc1N1CCN(CCCCn2cnc3ccccc3c2=O)CC1`, the Activity in assay [1] is -58%; in assay [7] it was 105%. In addition, the Ki in [9] turned out to be 184 nM; in assay [11], 1.2 nM.
Consider `O=C1Cc2ccccc2N1CCCCN1CCN(c2cccc(C(F)(F)F)c2)CC1`, for which the Activity in assay [1] was -55%; in assay [2] it was 26%; in assay [3] it was 93%; in [7], 105%; in assay [10], 96%. Further, the Ki was determined as 28 nM in [4]; 190 nM in [6]; 247 nM in assay [8]; 323 nM in assay [9]; 416 nM in assay [11]. Also, the outcome in assay [5] was inactive.
`O=C1c2ccccc2CN1CCCCN1CCN(c2ccc(Cl)cc2)CC1`: the Activity in [1] was -7%; in [2] it was 21%; in [3] it was 100%; in assay [7], 105%; in assay [10], 91%. The Ki in assay [4] was 142 nM; in [6], 33.6 nM; in [8] it was 660 nM; in assay [9], 760 nM; in assay [11] it was more than 10000 nM. For the same compound, in assay [5], the result was inactive.
Consider `O=C1Cc2ccccc2N1CCCCN1CCN(c2ccc(Cl)cc2)CC1`, for which the Activity in assay [1] was -28%; in assay [2] it was 8%; in assay [3] it was 93%; in [7] it was 106%; in [10], 101%. The Selectivity ratio is more than 5000 in assay [12], more than 43000 in [13] and more than 30000 in [14]. In addition, the Ki was determined as 0.04 nM in [4]; 202 nM in assay [6]; 1200 nM in assay [8]; 1750 nM in [9]; 375 nM in [11]. Also, the result in assay [5] was inactive.
As to `O=C1c2ccccc2S(=O)(=O)N1CCCCN1CCN(c2ccc(Cl)cc2)CC1`, the Activity in assay [1] is -24%; in assay [2], 4%; in [3], 87%; in assay [7], 99%; in assay [10], 101%. Moreover, the Ki in [4] is 36 nM; in assay [6], 230 nM; in assay [8], 287 nM; in assay [9], 177 nM; in [11] it was more than 10000 nM. The result in assay [5] was inactive.
